Assay results taken from ChEMBL document CHEMBL3085701, “Optimization of novel indole-2-carboxamide inhibitors of neurotropic alphavirus replication” (J Med Chem, 2013).

Columns and labels:
[1] = tested on: Western equine encephalitis virus; assay: Antiviral activity against Western equine encephalomyelitis virus infected in human BE(2)-C cells assessed as inhibition of viral RNA replication after 18 to 20 hrs by luciferase reporter gene assay; format: functional, cell-based
[2] = Therapeutic index, ratio of CC50 for human BE(2)-C cells to IC50 for Western equine encephalitis virus; details: read-out: Ratio CC50/IC50
[3] = biological target: MDR1 (ABCB1, P-glycoprotein) (Homo sapiens, UniProt P08183); assay: Inhibition of human MDR1 expressed in MDCK2 cells assessed as increase of rhodamine 123 uptake at 30 uM up to 240 mins relative to control; format: ADME, cell-based, MDCK-II; details: MDCK2 cells expressing human MDR1, probe rhodamine 123
MDR1 (ABCB1, P-glycoprotein), sequence (P08183 whole entry): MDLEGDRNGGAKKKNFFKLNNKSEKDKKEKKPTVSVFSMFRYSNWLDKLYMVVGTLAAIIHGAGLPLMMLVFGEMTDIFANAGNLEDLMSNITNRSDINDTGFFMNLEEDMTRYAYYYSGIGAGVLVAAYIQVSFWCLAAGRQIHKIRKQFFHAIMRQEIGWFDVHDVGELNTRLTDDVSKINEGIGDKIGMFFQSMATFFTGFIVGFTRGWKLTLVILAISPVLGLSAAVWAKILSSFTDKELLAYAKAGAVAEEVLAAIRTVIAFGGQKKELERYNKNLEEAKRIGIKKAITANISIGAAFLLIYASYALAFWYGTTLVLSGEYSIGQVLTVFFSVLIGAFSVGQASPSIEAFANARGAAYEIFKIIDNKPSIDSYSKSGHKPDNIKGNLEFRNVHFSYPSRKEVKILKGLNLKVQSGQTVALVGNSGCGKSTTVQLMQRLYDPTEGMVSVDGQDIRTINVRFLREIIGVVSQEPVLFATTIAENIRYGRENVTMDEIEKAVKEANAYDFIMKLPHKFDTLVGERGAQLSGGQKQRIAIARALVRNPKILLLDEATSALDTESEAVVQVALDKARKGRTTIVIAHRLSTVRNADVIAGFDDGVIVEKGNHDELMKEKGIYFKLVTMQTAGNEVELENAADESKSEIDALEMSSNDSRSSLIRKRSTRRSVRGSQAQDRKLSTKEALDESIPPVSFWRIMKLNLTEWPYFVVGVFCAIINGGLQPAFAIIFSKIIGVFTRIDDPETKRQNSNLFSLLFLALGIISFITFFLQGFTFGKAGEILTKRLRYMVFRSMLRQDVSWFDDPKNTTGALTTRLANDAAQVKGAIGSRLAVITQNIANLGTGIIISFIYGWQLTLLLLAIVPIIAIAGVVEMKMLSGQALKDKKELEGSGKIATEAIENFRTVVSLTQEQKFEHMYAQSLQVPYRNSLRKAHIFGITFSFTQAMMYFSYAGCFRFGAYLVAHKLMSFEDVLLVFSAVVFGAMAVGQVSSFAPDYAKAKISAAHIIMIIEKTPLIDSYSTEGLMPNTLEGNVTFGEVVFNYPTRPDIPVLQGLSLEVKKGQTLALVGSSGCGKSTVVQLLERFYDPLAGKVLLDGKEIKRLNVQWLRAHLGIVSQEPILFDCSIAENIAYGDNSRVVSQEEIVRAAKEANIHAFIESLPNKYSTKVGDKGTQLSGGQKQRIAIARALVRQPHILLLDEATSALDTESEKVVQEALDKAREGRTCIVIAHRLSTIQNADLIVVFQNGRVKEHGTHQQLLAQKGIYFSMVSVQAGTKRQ
Procedure, shortened: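 Confluent MDR1-MDCKII cells (human Pgp-transfected) given fresh DMEM with 10 μM rhodamine 123, plus vehicle, tariquidar (5 μM) or compound (30 μM). Uptake at 37°C from 1 to 240 min, stopped by ice-cold PBS washes. Fluorescence read at ex 525/em 560-640 nm. Result expressed as % of same-day tariquidar effect, (Cav−Cveh)*100/(Ctar−Cveh). Triplicates on ≥3 occasions.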

[4] = Cytotoxicity against human BE(2)-C cells after 18 to 20 hrs by MTT assay; format: cell-based
Fort Morgan virus = assay: Antiviral activity against Fort Morgan virus infected in human BE(2)-C cells assessed as reduction of viral titer at 25 uM after 24 hrs by plaque reduction assay (reference value: 47.1 +/- 10.5 x 10^6 pfu/ml); format: functional
[5] = Cytotoxicity against human BE(2)-C cells assessed as cell viability at 25 uM after 24 hrs by MTT assay relative to control; format: cell-based; details: read-out: Activity
[6] = Plasma concentration in C57BL/6 mouse at 30 mg/kg, ip after 30 mins; format: ADME, organism-based; parameters: dose 30 mg/kg, route intraperitoneal
Procedure, shortened: (§1)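 C57BL/6 female mice given a single IP injection of compound in 2% sterile DMSO/PBS, at the stated dose. Duplicate mice per time point. Blood taken by cardiac puncture into EDTA and plasma separated. Cerebrum harvested after PBS perfusion and flash-frozen. Drug quantified by LC/MS/MS as ng/mL plasma or ng/g brain.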

Brain [7] = assay: Drug level in C57BL/6 mouse brain at 30 mg/kg, ip after 30 mins; format: ADME, organism-based; parameters: dose 30 mg/kg, route intraperitoneal; details: in vivo, 0.5 h, BLD = below limit of detection
Procedure, shortened: (§2)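 Female C57BL/6 mice were given a single IP dose in 2% sterile DMSO/PBS. At each time point, duplicate mice had blood taken by cardiac puncture. They were then perfused with PBS, and the cerebrum was harvested and flash frozen on dry ice. Brain drug levels were quantified by LC/MS/MS and reported as ng/g; BLQ means below the limit of quantitation.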

[8] = Plasma concentration in C57BL/6 mouse at 30 mg/kg, ip after 2 hrs; format: ADME, organism-based; parameters: dose 30 mg/kg, route intraperitoneal; procedure, shortened: as §1
Brain [9] = assay: Drug level in C57BL/6 mouse brain at 30 mg/kg, ip after 12 hrs; format: ADME, organism-based; parameters: dose 30 mg/kg, route intraperitoneal; details: in vivo, BLD = below limit of detection; procedure, shortened: as §2
[10] = Kinetic solubility of the compound; format: physicochemical
[11] = tested on: Western equine encephalitis virus; assay: Antiviral activity against Western equine encephalomyelitis virus infected in human BE(2)-C cells assessed as reduction of viral titer at 25 uM after 24 hrs by plaque reduction assay (reference value: 25.7 +/- 5.2 x 10^6 pfu/ml); format: functional
Plasma [12] = assay: (§3) Plasma concentration in C57BL/6 mouse at 30 mg/kg, ip after 12 hrs; format: ADME, organism-based; parameters: dose 30 mg/kg, route intraperitoneal; details: mouse, in vivo, 12 h, BLD = below limit of detection; procedure, shortened: as §1
[13] = Half life in Balb-C mouse liver microsomes; format: ADME, Microsome
Procedure, shortened: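 Compound incubated with Balb-C mouse liver microsomes, and half-life determined for oxidative metabolism. Values are means of ≥2 independent incubations.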

Brain [14] = assay: Drug level in C57BL/6 mouse brain at 30 mg/kg, ip after 2 hrs; format: ADME, organism-based; parameters: dose 30 mg/kg, route intraperitoneal; details: in vivo, BLD = below limit of detection; procedure, shortened: as §2
[15] = as §3; format: ADME, organism-based; parameters: dose 30 mg/kg, route intraperitoneal; details: C57BL/6, mouse, plasma; procedure, shortened: as §1
Brain [16] = assay: Drug level in C57BL/6 mouse brain at 20 mg/kg, ip after 2 hrs; format: ADME, organism-based; parameters: dose 20 mg/kg, route intraperitoneal; details: in vivo, BLD = below limit of detection; procedure, shortened: as §2
[17] = Drug level in C57BL/6 mouse brain at 20 mg/kg, ip after 30 mins; format: ADME, organism-based; parameters: dose 20 mg/kg, route intraperitoneal; details: read-out: Drug uptake; procedure, shortened: as §1
Plasma [18] = assay: Plasma concentration in C57BL/6 mouse at 20 mg/kg, ip after 12 hrs; format: ADME, organism-based; parameters: dose 20 mg/kg, route intraperitoneal; details: in vivo, BLD = below limit of detection; procedure, shortened: as §1
Brain [19] = assay: Drug level in C57BL/6 mouse brain at 20 mg/kg, ip after 12 hrs; format: ADME, organism-based; parameters: dose 20 mg/kg, route intraperitoneal; details: in vivo, BLD = below limit of detection; procedure, shortened: as §2
[20] = Plasma concentration in C57BL/6 mouse at 20 mg/kg, ip after 2 hrs; format: ADME, organism-based; parameters: dose 20 mg/kg, route intraperitoneal; procedure, shortened: as §1
[21] = Plasma concentration in C57BL/6 mouse at 20 mg/kg, ip after 30 mins; format: ADME, organism-based; parameters: dose 20 mg/kg, route intraperitoneal; procedure, shortened: as §1

Row | SMILES | IC50 [1] | inhibition at 4 h, 30 µM [3] | CC50 ([4]; be(2)-c) | Activity (Fort Morgan virus) | viability at 24 h, 25 µM [5] | concentration at 0.5 h [6] | Drug uptake (Brain [7]) | concentration at 2 h [8] | Drug uptake (Brain [9]) | CC50 ([4]; BE(2)-C cells) | Kinetic_solubility [10] | Activity [11] | t1/2 [13] | Drug uptake (Brain [14]) | other results
1 | O=C(NCCc1ccncc1)C1CCN(C(=O)c2cc3ccccc3n2Cc2c(F)cccc2F)CC1 | 1300 nM | 28.5% | 34.5 µM | – | – | – | – | – | – | – | – | – | – | – | selectivity ratio [2]: 50
2 | C[C@@H](NC(=O)C1CCN(C(=O)c2cc3ccccc3n2Cc2ccc(Cl)cc2)CC1)c1ccccc1 | 6500 nM | 24.4% | – | 39.3 ×10⁶ PFU/ml | 36.7% | 10 ng/mL | BLD | 30 ng/mL | BLD | > 100 µM | 8 µM | 8.8 ×10⁶ PFU/ml | 2.1 min | BLD | Cp (Plasma [12]): BLD
3 | O=C(NCCc1ccncc1)C1CCN(C(=O)c2cc3ccccc3n2Cc2ccc(Cl)cc2)CC1 | 500 nM | 30.9% | 49.9 µM | 4.9 ×10⁶ PFU/ml | 60.7% | 59 ng/mL | BLD | 79 ng/mL | BLD | – | 31 µM | 0.5 ×10⁶ PFU/ml | 11.5 min | BLD | concentration at 12 h [15]: 23 ng/mL
4 | O=C(NCCc1ccncc1)C1CCN(C(=O)c2cccn2Cc2ccc(Cl)cc2)CC1 | 700 nM | -1.2% | – | 23.8 ×10⁶ PFU/ml | 59.1% | – | – | – | – | > 100 µM | 125 µM | 4.9 ×10⁶ PFU/ml | 2.9 min | – | Drug uptake (Brain [16]): BLD; concentration at 0.5 h [17]: 19 ng/g; Cp (Plasma [18]): BLD; Drug uptake (Brain [19]): BLD; concentration at 2 h [20]: 5 ng/mL; concentration at 0.5 h [21]: 124 ng/mL
